Results: ChEMBL document CHEMBL3779881, “Property Focused Structure-Based Optimization of Small Molecule Inhibitors of the Protein-Protein Interaction between Menin and Mixed Lineage Leukemia (MLL)” (J Med Chem, 2016)

How the values were obtained:
[1] = target: Menin/Histone-lysine N-methyltransferase MLL (Homo sapiens, UniProt O00255); assay: Inhibition of menin-MLL interaction (unknown origin) after 1 hr by fluorescence polarization assay; format: protein assay
[2] = Growth inhibition of MLL-AF9 transformed mouse bone marrow cells after 7 days by MTT assay; format: functional; conditions: Bone marrow cell, 168 h
[3] = Half life in CD-1 mouse liver microsomes at 1 uM after 3 to 60 mins by LC-MS/MS analysis; format: ADME
[4] = Growth inhibition of Hoxa9/Meis1 transformed mouse bone marrow cells after 7 days by MTT assay; format: functional; conditions: Bone marrow cell, 168 h
Bone marrow cell = assay: Selectivity index, ratio of GI50 for Hoxa9/Meis1 transformed mouse bone marrow cells to GI50 for MLL-AF9 transformed mouse bone marrow cells; format: functional
Mus musculus [5] = assay: Tmax in C57BL/6 mouse plasma at 30 mg/kg, po after 24 hrs by LC-MS/MS analysis; format: ADME, organism-based; conditions: in vivo
Outline: (§1)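 Female C57BL/6 mice dosed iv at 15 mg/kg or orally at 30 mg/kg in 25% DMSO/25% PEG-400/50% PBS (v/v). Serial 50 μL blood samples collected over 24 h (8 h in one experiment), spun to plasma; concentrations by validated LC-MS/MS in positive-ion MRM mode; parameters from noncompartmental analysis.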

Mus musculus [6] = assay: Cmax in C57BL/6 mouse plasma at 30 mg/kg, po after 24 hrs by LC-MS/MS analysis; format: ADME, organism-based; design: dose 30 mg/kg, route oral; conditions: in vivo; outline: as §1
Mus musculus [7] = assay: AUC in C57BL/6 mouse at 15 mg/kg, iv after 24 hrs by LC-MS/MS analysis; format: ADME, organism-based; design: dose 15 mg/kg, time < 24 hr, route intravenous; conditions: in vivo; outline: as §1
Mus musculus [8] = assay: AUC in C57BL/6 mouse at 30 mg/kg, po after 24 hrs by LC-MS/MS analysis; format: ADME, organism-based; design: time < 24 hr, dose 30 mg/kg, route oral; conditions: in vivo; outline: as §1
Mus musculus [9] = assay: Half life in C57BL/6 mouse at 15 mg/kg, iv after 24 hrs by LC-MS/MS analysis; format: ADME, organism-based; conditions: in vivo; outline: as §1
Mus musculus [10] = assay: Half life in C57BL/6 mouse at 30 mg/kg, po after 24 hrs by LC-MS/MS analysis; format: ADME, organism-based; conditions: in vivo; outline: as §1
[11] = Clearance in C57BL/6 mouse at 15 mg/kg, iv after 24 hrs by LC-MS/MS analysis; format: ADME, organism-based; conditions: in vivo; outline: as §1
Mus musculus [12] = assay: Volume of distribution at steady state in C57BL/6 mouse at 15 mg/kg, iv after 24 hrs by LC-MS/MS analysis; format: ADME, organism-based; conditions: in vivo; outline: as §1
Mus musculus [13] = assay: Oral bioavailability in C57BL/6 mouse at 30 mg/kg after 24 hrs by LC-MS/MS analysis; format: ADME, organism-based; conditions: in vivo; outline: as §1
Menin = target: T1, Menin (Homo sapiens, UniProt O00255); assay: Binding affinity to menin (unknown origin)
T1 sequence (O00255 whole entry): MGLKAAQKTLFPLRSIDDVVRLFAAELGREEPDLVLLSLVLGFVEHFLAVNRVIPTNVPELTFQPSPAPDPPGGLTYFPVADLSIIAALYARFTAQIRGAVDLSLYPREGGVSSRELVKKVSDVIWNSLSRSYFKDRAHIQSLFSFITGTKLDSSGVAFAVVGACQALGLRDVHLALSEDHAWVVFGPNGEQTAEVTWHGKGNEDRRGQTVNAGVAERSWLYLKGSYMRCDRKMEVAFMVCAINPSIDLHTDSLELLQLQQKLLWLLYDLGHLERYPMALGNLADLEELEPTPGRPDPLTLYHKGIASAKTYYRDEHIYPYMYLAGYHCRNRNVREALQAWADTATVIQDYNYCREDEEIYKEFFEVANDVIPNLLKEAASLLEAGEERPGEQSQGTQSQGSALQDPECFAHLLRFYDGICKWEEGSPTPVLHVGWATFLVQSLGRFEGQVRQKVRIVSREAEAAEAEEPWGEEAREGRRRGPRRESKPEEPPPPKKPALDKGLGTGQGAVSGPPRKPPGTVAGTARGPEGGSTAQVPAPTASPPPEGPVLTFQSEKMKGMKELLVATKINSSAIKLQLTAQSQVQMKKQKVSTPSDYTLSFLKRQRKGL

Chain of Menin/Histone-lysine N-methyltransferase MLL (Q03164 1-2718 partner limits assumed, one chain of several): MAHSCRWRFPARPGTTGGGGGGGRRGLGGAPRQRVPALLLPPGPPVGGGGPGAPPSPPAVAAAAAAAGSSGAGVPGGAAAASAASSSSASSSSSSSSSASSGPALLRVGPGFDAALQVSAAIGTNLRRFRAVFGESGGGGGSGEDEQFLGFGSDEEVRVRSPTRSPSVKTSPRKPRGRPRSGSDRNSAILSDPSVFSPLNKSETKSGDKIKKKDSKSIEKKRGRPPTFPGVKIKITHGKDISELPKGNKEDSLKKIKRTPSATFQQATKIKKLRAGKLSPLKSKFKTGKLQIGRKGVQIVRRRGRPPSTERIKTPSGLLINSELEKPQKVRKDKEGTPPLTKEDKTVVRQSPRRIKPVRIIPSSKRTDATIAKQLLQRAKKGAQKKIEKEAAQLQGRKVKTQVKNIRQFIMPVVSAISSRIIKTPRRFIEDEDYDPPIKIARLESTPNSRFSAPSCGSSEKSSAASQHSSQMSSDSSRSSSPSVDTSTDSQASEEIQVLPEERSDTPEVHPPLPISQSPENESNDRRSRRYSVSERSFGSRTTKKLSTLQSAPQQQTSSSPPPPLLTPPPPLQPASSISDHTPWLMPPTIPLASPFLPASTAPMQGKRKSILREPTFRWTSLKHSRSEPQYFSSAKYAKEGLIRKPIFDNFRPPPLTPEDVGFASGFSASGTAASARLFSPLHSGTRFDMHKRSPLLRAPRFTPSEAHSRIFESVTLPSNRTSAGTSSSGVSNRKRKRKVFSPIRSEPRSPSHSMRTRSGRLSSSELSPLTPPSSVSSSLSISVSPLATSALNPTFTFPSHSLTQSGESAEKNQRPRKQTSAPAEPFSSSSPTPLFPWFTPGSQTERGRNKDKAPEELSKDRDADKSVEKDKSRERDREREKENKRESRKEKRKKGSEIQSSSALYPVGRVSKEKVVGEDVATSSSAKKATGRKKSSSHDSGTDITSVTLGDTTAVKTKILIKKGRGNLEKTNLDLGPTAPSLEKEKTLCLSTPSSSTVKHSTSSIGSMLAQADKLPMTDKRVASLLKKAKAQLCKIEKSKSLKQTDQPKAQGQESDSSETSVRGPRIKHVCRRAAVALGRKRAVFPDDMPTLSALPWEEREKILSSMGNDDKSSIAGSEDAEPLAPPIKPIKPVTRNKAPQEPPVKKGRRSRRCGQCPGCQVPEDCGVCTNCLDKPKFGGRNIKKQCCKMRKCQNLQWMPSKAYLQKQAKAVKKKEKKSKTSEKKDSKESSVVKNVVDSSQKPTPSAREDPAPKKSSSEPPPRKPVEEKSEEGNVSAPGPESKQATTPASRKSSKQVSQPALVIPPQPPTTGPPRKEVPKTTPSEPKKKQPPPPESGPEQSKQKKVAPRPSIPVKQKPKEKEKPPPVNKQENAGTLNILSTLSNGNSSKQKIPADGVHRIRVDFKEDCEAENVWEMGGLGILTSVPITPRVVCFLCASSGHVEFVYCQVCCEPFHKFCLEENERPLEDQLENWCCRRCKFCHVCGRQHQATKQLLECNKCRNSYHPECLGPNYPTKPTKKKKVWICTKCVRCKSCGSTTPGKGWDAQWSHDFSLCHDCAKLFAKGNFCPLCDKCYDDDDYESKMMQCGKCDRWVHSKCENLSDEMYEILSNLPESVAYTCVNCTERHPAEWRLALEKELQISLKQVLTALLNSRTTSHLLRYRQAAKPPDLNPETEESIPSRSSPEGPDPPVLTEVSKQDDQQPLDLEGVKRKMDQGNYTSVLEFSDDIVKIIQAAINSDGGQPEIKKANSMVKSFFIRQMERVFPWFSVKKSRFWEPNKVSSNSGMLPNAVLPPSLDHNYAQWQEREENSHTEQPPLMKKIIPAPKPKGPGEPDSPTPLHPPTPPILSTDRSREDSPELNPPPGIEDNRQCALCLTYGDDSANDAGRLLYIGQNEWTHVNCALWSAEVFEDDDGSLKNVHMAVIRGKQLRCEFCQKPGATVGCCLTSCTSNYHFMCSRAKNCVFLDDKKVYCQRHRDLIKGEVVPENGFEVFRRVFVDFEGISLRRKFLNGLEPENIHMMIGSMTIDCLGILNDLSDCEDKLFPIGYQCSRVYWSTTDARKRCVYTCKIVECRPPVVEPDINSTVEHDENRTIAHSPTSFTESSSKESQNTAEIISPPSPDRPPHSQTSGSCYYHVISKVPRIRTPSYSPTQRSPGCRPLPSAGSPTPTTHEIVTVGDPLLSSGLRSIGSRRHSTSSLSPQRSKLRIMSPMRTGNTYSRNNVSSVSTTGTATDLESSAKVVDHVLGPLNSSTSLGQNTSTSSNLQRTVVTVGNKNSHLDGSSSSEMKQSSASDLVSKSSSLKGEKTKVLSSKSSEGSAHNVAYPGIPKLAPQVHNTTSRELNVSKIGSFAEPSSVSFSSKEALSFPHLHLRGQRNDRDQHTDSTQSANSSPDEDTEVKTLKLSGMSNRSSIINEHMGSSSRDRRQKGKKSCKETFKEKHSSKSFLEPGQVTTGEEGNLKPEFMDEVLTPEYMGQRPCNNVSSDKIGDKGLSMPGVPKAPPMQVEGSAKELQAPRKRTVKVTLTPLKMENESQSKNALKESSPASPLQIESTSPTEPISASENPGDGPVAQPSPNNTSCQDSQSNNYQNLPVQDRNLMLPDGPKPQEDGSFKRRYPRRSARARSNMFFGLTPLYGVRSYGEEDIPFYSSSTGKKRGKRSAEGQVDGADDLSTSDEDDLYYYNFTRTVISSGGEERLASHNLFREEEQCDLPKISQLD
Chain of Menin/Histone-lysine N-methyltransferase MLL (Q03164 2719-3969 partner limits assumed, one chain of several): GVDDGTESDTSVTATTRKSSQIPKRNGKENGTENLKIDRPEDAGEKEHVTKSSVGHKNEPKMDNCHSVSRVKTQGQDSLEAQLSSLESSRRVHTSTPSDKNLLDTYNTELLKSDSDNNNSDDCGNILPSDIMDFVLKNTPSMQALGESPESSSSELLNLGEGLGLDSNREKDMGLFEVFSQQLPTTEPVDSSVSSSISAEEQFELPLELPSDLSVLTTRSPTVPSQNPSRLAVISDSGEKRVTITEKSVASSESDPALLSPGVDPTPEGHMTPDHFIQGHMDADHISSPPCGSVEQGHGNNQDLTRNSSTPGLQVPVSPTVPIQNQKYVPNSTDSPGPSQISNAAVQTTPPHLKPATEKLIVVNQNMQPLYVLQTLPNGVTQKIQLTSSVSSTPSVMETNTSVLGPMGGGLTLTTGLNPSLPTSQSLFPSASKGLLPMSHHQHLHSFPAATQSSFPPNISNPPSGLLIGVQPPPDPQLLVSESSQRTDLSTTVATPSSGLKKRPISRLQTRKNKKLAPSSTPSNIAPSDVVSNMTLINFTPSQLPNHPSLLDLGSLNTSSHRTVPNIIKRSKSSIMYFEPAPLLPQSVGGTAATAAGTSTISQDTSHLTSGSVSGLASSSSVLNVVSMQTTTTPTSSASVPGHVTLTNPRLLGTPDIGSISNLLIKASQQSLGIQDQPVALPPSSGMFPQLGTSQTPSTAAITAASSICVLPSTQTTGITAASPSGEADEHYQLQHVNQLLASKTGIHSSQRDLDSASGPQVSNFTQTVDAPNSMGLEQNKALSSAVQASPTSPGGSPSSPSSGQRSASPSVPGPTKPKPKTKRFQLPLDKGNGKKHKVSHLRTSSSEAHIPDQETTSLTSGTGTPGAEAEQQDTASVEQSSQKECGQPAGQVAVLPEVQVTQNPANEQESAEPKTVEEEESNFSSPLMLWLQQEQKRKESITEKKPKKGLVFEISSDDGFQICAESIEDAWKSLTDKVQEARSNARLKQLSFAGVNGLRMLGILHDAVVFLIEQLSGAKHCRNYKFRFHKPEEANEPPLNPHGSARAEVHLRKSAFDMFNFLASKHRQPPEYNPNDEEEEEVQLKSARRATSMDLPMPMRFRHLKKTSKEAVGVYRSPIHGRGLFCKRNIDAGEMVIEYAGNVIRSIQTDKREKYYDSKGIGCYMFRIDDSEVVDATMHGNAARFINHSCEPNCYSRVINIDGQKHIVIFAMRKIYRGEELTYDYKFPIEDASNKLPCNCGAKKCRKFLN

Row | SMILES | IC50 [1] [nM] | GI50 [2] [nM] | t1/2 [3] [min] | GI50 [4] [nM] | RatioGI50 (Bone marrow cell) | Tmax (Mus musculus [5]) [min] | Cmax (Mus musculus [6]) [ng/mL] | AUC (Mus musculus [7]) [ng·h/mL] | AUC (Mus musculus [8]) [ng·h/mL] | t1/2 (Mus musculus [9]) [min] | t1/2 (Mus musculus [10]) [min] | clearance [11] [mL/min/kg] | Vdss (Mus musculus [12]) [L/kg] | F (Mus musculus [13]) [%] | Kd (Menin) [nM]
1 | N#Cc1cc2cc(CN3CCC(Nc4ncnc5sc(CC(F)(F)F)cc45)CC3)ccc2n1C[C@H](O)CO | 42 | 3800 | > 60 | – | – | – | – | – | – | – | – | – | – | – | –
2 | N#Cc1cc2cc(CN3CCC(Nc4ncnc5sc(CC(F)(F)F)cc45)CC3)c(F)cc2[nH]1 | 109 | 3000 | 9 | > 12000 | >4 | – | – | – | – | – | – | – | – | – | –
3 | CC(C)OC(CO)Cn1c(C#N)cc2cc(CN3CCC(Nc4ncnc5sc(CC(F)(F)F)cc45)CC3)ccc21 (stereo not given) | 23 | 180 | < 3 | 3500 | 19 | – | – | – | – | – | – | – | – | – | –
4 | Cc1c(CN2CCC(Nc3ncnc4sc(CC(F)(F)F)cc34)CC2)c(O)cc2[nH]c(C#N)cc12 | 27 | 220 | 56 | 12000 | 55 | 120 | 649 | 5666 | 3846 | 102 | 240 | 44.1 | 4.454 | 34 | –
5 | Cc1c(CN2CCC(Nc3ncnc4sc(CC(F)(F)F)cc34)CC2)ccc2c1cc(C#N)n2Cc1c[nH]nn1 | 23 | 250 | 59 | 8000 | 32 | – | – | – | – | – | – | – | – | – | –
6 | N#Cc1cc2cc(CN3CCC(Nc4ncnc5sc(CC(F)(F)F)cc45)CC3)ccc2[nH]1 | 31 | 550 | 6.8 | 3000 | 5.5 | 60 | 1516 | 6576 | 7509 | 186 | 186 | 38.1 | 6.516 | 57 | 23.6
7 | COc1cc2c(cc(C#N)n2CC(N)=O)c(C)c1CN1CCC(Nc2ncnc3sc(CC(F)(F)F)cc23)CC1 | 37 | 420 | > 60 | > 25000 | >60 | – | – | – | – | – | – | – | – | – | –
8 | N#Cc1cc2cc(CN3CCC(Nc4ncnc5sc(CC(F)(F)F)cc45)CC3)ccc2n1Cc1cn[nH]c1 | 23 | 260 | 8.3 | 6900 | 27 | – | – | – | – | – | – | – | – | – | –
9 | N#Cc1[nH]c2ccc(CN3CCC(Nc4ncnc5sc(CC(F)(F)F)cc45)CC3)cc2c1F | 96 | 1700 | 5.7 | – | – | – | – | – | – | – | – | – | – | – | –
10 | Cc1c(CN2CCC(Nc3ncnc4sc(CC(F)(F)F)cc34)CC2)ccc2[nH]c(C#N)cc12 | – | 200 | – | 5600 | – | – | – | – | – | – | – | – | – | – | –
11 | N#Cc1cc2cc(CN3CCC(Nc4ncnc5sc(CC(F)(F)F)cc45)CC3)ccc2n1CCO | 35 | 1100 | 18 | 6200 | 5.6 | – | – | – | – | – | – | – | – | – | –
12 | Cc1c(CN2CCC(Nc3ncnc4sc(CC(F)(F)F)cc34)CC2)ccc2c1cc(C#N)n2CC(N)=O | 27 | 470 | 59 | > 25000 | >53 | – | – | – | – | – | – | – | – | – | –
13 | N#Cc1cc2cc(CN3CCC(Nc4ncnc5sc(CC(F)(F)F)cc45)CC3)c(O)cc2[nH]1 | 20 | 180 | 6.6 | > 10000 | >56 | – | – | – | – | – | – | – | – | – | –
14 | Cc1c(C#N)[nH]c2ccc(CN3CCC(Nc4ncnc5sc(CC(F)(F)F)cc45)CC3)cc12 | 111 | 2600 | 4.8 | – | – | – | – | – | – | – | – | – | – | – | –
15 | N#Cc1cc2c(Cl)c(CN3CCC(Nc4ncnc5sc(CC(F)(F)F)cc45)CC3)ccc2[nH]1 | 22 | 1100 | 28 | 11000 | 10 | – | – | – | – | – | – | – | – | – | –
16 | CCOc1cc2[nH]c(C#N)cc2cc1CN1CCC(Nc2ncnc3sc(CC(F)(F)F)cc23)CC1 | 47 | 450 | 11 | 5300 | 12 | – | – | – | – | – | – | – | – | – | –
17 | COc1cc2c(cc1CN1CCC(Nc3ncnc4sc(CC(F)(F)F)cc34)CC1)cc(C#N)n2Cc1cn[nH]c1 | 24 | 290 | 35 | 6700 | 23 | – | – | – | – | – | – | – | – | – | –
